A selection: hits, their analogues and other compounds. The true share with any hit is near 2.1%.
MC4R antag cAMP: antagonists of human melanocortin 4 receptor (MC4R). P32245. MC4R-expressing cells, MTII-stimulated cAMP, LANCE TR-FRET. inhibition, % at 6.5 µM. hit rate 0.48% among 360,000;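 active = inhibition above its plate's cutoff, the mean of tested wells on that plate plus 3 SD, cut at about 29% in these data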;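 note: 0% = Melanotan II alone and 100% = Melanotan II plus saturating MCL0020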
Target sequence (P32245 whole entry, looked up): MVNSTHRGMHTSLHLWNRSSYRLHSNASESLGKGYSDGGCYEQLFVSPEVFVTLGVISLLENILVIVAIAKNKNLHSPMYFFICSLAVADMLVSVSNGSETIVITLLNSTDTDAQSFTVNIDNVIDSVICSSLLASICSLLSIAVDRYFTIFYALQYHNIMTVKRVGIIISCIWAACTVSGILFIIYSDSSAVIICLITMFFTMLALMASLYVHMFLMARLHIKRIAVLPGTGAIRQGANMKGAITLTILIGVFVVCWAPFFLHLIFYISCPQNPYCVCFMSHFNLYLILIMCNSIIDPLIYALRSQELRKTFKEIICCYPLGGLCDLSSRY
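System – human MC4R-expressing U2OS cells · Also added – Melanotan II · Dosing – one concentration, 6.5 µM nominal · Timing – 30-min compound, 1-h challenge, 1-h detection, room temperature · Measured by – Eu-cAMP/anti-cAMP TR-FRET, emission 671 nm · Replicates – singlicate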
CFTR F508del cor: CFTR F508del correction in bronchial cells; CFBE cells, YFP halide quenching; stimulated with forskolin plus potentiator P3; % fluorescence drop versus neutral controls; activity (quench increase), % at 7.58 µM; hit rate 0.36% among 350,000; AID 720511;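 active = mean added fluorescence quench of at least 8% versus neutral control, with both replicates also reaching 8%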;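 note: cells transiently co-express mutant CFTR-F508del with the halide-sensitive YFP; corrector assay measuring rescue of mutant channel to the surface after 24 h compound exposure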
MC4R barr agon: human MC4R agonism via beta-arrestin; U2OS MC4R beta-arrestin complementation, luminescence; percent of melanotan II response, DMSO zero; hit rate 0.98% among 360,000; P32245; activation, % at 8.9 µM;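 active = activation above a per-plate cutoff, the mean activation of sample wells on that plate plus 3 SD, cut at about 8% in these data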
SMARCA2 activ: increases SMARCA2 function in MMTV reporter cells; hit rate 1% among 370,000; MG213 cells, MMTV-luciferase reporter, dexamethasone, overnight; activation, % at 9.1 µM; in the data active = activation above about 7.8%;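 note: 0% = vehicle wells and 100% = reference activator wells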
MC4R barr conf: human MC4R beta-arrestin agonism confirmation; activation, % at 8.9 µM; hit rate 31% among 2,400; shares compounds with MC4R barr agon; AID 602192; U2OS MC4R beta-arrestin recruitment, luminescence; scaled DMSO 0%, Melanotan II 100%;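 active = mean activation across replicates above the hit cutoff set in the earlier primary screen, cut at about 8% in these data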
MOR-DOR barr ag: counter-screen for MC4R agonists: agonists of mu-delta opioid heterodimer | shares compounds with MC4R barr agon | U2OS PathHunter beta-arrestin, beta-gal luminescence; percent of deltorphin B response, DMSO zero | activation, % at 9.2 µM | hit rate 5.8% among 2,400 | AID 602194;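 active = mean activation across replicates exceeds the hit threshold derived in the earlier primary screen, cut at about 18% in these data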;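 note: 100% = deltorphin B at 0.9 µM final and 0% = DMSO alone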
Numbers without * were called inactive; · = no result shown.

SMILES	MC4R antag cAMP	CFTR F508del cor	MC4R barr agon	SMARCA2 activ	MC4R barr conf	MOR-DOR barr ag
Cc1cc(C)cc(NC(=O)CSc2cc(C(=O)c3nccn3C)c3ccccc3n2)c1	14.0	·	9.8*	0.4	2.7	8.2
CNC[C@@H]1OCCCC[C@H](C)Oc2ccc(NC(=O)Nc3ccc(C(F)(F)F)cc3)cc2C(=O)N([C@@H](C)CO)C[C@@H]1C	·	-1.6	·	·	·	·
COc1ccc(-c2ccc(C#N)c(SCC(=O)NCCc3ccccc3)n2)cc1OC	19.4	·	11.6*	·	4.4	5.8
CCC(=O)N(C)C[C@H]1Oc2ncc(-c3ccc(C)cc3)cc2C(=O)N([C@@H](C)CO)C[C@H]1C	·	0.6	·	·	·	·
O=C(CCCOc1ccc(Cl)cc1Cl)N/N=C/c1ccc(Cl)cc1	4.1	·	9.8*	-3.1	7.5	2.0
CCCCn1c2ccc(F)cc2c2nnc(SCCN3CCOCC3)nc21	-10.6	·	-2.5	2.7	·	·
C=CCOc1ccc(/C=C/C(=O)OCC(=O)NCC2CCCCC2)cc1	-0.2	0.2	12.1*	-2.3	1.0	3.4
CC(=O)N1CCN(c2ccc(NC(=O)c3ccccc3Cl)cc2)CC1	0.8	0.6	-1.2	-0.5	·	·
C[C@@H](NC(=O)C[C@H]1CC[C@@H]2[C@H](COC[C@H](O)CN2C(=O)Nc2ccccc2)O1)c1ccccc1	·	-0.7	·	·	·	·
CCCCCCOc1ccc(/C(C)=N/NC2=NCCN2)cc1[N+](=O)[O-]	4.3	-0.5	14.3*	4.7	11.5*	10.0
O=C(COC(=O)c1ccc(NS(=O)(=O)c2cccs2)cc1O)NCc1ccccc1	-1.6	1.0	-0.4	-2.7	·	·
COc1cc(F)ccc1-c1csc(C(O)c2ccc(F)cc2)n1 (configuration not stated)	5.3	4.2	14.0*	-3.2	-0.8	7.9
COc1ccc(-c2ccc(-c3noc(-c4ccccc4OC)n3)c(OC)n2)cc1	5.1	·	10.4*	-0.7	2.4	1.5
O=C(COc1ccccc1[N+](=O)[O-])OCCCOC(=O)COc1ccccc1[N+](=O)[O-]	-3.0	0.7	1.7	-2.5	·	·
CCN(CC)CC(=O)Nc1ccc(Oc2ccc(NC(=O)CN(CC)CC)cc2)cc1	9.4	-2.1	-0.1	6.9	·	·
COc1ccc2[nH]c(=O)c(COC(=O)c3cccs3)cc2c1	7.8	·	0.1	-1.7	·	·
CCSc1nnc(NC(=O)C2CC2c2ccccc2)s1 (configuration not stated)	-4.7	-0.9	15.0*	-2.1	5.6	6.8
CCOC(=O)c1cc(-c2ccccc2)sc1NC(=O)COC(=O)c1cccc(S(N)(=O)=O)c1	-13.5	0.0	16.5*	-4.0	18.6*	21.9*
O=C(NCC(c1ccco1)N1CCc2ccccc21)C(=O)Nc1ccccc1F (configuration not stated)	1.5	-1.1	-2.0	3.2	·	·
C[C@H](NC(=O)C[C@@H]1C[C@H]2c3cc(NC(=O)C4CCC4)ccc3O[C@H]2[C@H](CO)O1)c1ccccc1	·	1.5	·	·	·	·
C[C@H]1CN([C@@H](C)CO)C(=O)c2cc(NC(=O)Cc3ccccc3)ccc2O[C@@H]1CN(C)Cc1ccc(C(=O)O)cc1	·	-0.5	·	·	·	·
O=C(/C=C/c1ccc(Cl)cc1)Nc1ccccc1N1CCOCC1	2.3	·	9.7*	-4.2	3.4	2.4
O=C(COC(=O)c1cc([N+](=O)[O-])ccc1NCc1ccccc1Cl)NCC(F)(F)F	2.0	·	12.7*	-3.0	3.7	4.3
CC1CCc2nc(NC(=O)CSc3nc4ccccc4o3)sc2C1 (configuration not stated)	2.7	·	13.9*	-6.0	3.9	9.9
O=C(COC(=O)/C=C/c1ccc([N+](=O)[O-])cc1)NC(=O)NC1CCCCC1	-3.0	1.8	19.2*	-3.6	6.8	13.1
SMILES	MC4R antag cAMP	CFTR F508del cor	MC4R barr agon	SMARCA2 activ	MC4R barr conf	MOR-DOR barr ag
CNC[C@H]1Oc2ccc(NS(=O)(=O)c3ccccc3)cc2C(=O)N([C@@H](C)CO)C[C@@H]1C	·	-4.1	·	·	·	·
CCCc1cc(C(=O)Nc2cnn(Cc3ccc(F)cc3)c2)no1	18.0	-0.2	-0.6	0.8	·	·
CO[C@@H]1CN(C)C(=O)c2ccc(NC(=O)C3CC3)cc2OC[C@@H](C)N(C(=O)Cc2ccccn2)C[C@@H]1C	·	-1.2	·	·	·	·
COc1ccccc1C(CCNCc1ccc(N(C)C)cc1)c1ccc(OC(C)C)cc1 (configuration not stated)	3.0	-1.1	12.9*	-1.5	8.2	28.7*
COc1ccc(C(CCNCc2ccc(OC(C)C)cc2)C(C)C)cc1 (configuration not stated)	5.3	-1.9	14.7*	-5.9	7.7	11.5
CCOC(=O)c1oc2ccc(S(=O)(=O)N3CCC(C)CC3)cc2c1C	4.5	-0.1	12.6*	·	-1.3	5.4
CN(C)S(=O)(=O)c1ccc(C(=O)NCCN2C(=O)S/C(=C\c3cccnc3)C2=O)cc1	10.2	0.4	0.2	1.9	·	·
COCCCn1c(=O)/c(=C\c2ccc(OC(F)F)c(OC)c2)s/c1=C(/C#N)C(N)=O	-4.1	0.5	11.9*	4.1	5.9	14.9
Cc1noc(C)c1NC(=O)N(C)C[C@@H]1Oc2ccc(NS(=O)(=O)c3ccc(Cl)cc3)cc2CC(=O)N([C@@H](C)CO)C[C@H]1C	·	-4.8	·	·	·	·
Cc1ccccc1CNC(=O)CC1C(=O)NCCN1CC1CCCCC1 (configuration not stated)	8.6	-0.2	-0.1	0.9	·	·
COc1ccc2oc(C(=O)OCC(=O)NCc3ccccc3OC)c(C)c2c1	10.8	-0.6	21.0*	-0.2	8.0	5.8
S=C1Nc2ccccc2Sc2ccc(Cl)cc21	-9.1	-1.2	22.6*	-1.3	10.3*	6.6
C[C@@H]1CN([C@H](C)CO)C(=O)Cc2cc(NC(=O)Cc3cn(C)c4ccccc34)ccc2O[C@H]1CN(C)S(=O)(=O)c1ccccc1	·	-0.2	·	·	·	·
O=S(=O)(N[C@H]1CC[C@H](CCn2cc(C3(O)CCCC3)nn2)O[C@@H]1CO)c1ccc(F)cc1	·	0.0	·	·	·	·
CCC(=O)Nc1ccc2c(c1)C(=O)N(C)[C@@H]1CC[C@@H](CC(=O)NCC3CCCCC3)O[C@@H]1CO2	·	0.2	·	·	·	·
Cc1ccc(-c2nn(-c3ccccc3)cc2/C=C/C(=O)Nc2nccs2)cc1	-4.8	·	18.8*	-2.2	7.8	4.5
N#Cc1ccccc1OCC(=O)Nc1c(C(=O)C2CC2)oc2ccccc12	-0.4	·	22.1*	-3.0	8.9*	6.7
